# Experimental data taken from ChEMBL document CHEMBL1287807, “Novel TNF-α converting enzyme (TACE) inhibitors as potential treatment for inflammatory diseases” (Bioorg Med Chem Lett, 2010).
# What was measured:
# [1] = target: Disintegrin and metalloproteinase domain-containing protein 17 (Homo sapiens, UniProt P78536); assay: Inhibition of TACE
# [2] = test system: Blood; assay: Antiinflammatory activity in human whole blood assessed as inhibition of LPS-induced TNFalpha production after 3.5 hrs by ELISA; type: functional
# Method in brief: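 Human whole blood, diluted 1:1 in serum-free RPMI with L-glutamine, Pen-Strep and HEPES, is preincubated with compound for 1 h at 37 °C. It is then stimulated with LPS. Supernatant is harvested after 3.5 h incubation, and TNF-α concentration is measured by ELISA.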
# Sequence of Disintegrin and metalloproteinase domain-containing protein 17 (P78536 whole entry, the tested form may be a part): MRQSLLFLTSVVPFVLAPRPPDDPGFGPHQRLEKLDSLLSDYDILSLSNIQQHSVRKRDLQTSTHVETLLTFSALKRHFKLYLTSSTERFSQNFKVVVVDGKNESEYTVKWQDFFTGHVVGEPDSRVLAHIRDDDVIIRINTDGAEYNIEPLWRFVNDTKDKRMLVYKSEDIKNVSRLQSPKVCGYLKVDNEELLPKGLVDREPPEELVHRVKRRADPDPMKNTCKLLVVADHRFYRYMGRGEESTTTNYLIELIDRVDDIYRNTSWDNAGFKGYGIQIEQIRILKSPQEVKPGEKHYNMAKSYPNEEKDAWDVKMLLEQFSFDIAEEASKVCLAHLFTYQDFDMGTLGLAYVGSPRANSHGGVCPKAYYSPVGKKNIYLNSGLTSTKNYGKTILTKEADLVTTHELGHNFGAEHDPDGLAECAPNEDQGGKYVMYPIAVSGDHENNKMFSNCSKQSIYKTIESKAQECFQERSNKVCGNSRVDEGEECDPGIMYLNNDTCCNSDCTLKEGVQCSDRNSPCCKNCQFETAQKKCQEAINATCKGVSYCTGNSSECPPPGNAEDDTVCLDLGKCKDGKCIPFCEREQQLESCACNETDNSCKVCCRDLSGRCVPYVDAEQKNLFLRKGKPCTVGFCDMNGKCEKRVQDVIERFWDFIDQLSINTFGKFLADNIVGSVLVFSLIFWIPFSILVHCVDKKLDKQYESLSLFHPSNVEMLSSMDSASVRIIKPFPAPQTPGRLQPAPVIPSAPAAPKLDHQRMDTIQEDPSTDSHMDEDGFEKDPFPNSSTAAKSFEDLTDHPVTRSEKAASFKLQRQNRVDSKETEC
Ki [1] [nM],SMILES,Activity [2] [nM]
0.16,COc1ccc2c(c1)C(=O)N(C[C@@]1(C#Cc3ccc(/C=N/O)cc3)NC(=O)NC1=O)C2,167
2.35,COc1ccc2c(c1)C(=O)N(C[C@@]1(C#Cc3ccc([C@H](C)N)cc3)NC(=O)NC1=O)C2,621
0.14,COc1ccc2c(c1)C(=O)N(C[C@@]1(C#Cc3ccccc3)NC(=O)NC1=O)C2,784
0.2,COc1ccc2c(c1)C(=O)N(C[C@@]1(C#Cc3cccc(F)c3)NC(=O)NC1=O)C2,873
0.18,CCN1CCN(/C(=N\O)c2ccc(C#C[C@]3(CN4Cc5ccc(OC)cc5C4=O)NC(=O)NC3=O)cn2)CC1,87
0.26,COc1ccc2c(c1)C(=O)N(C[C@@]1(C#Cc3ccc(F)cc3)NC(=O)NC1=O)C2,1675
0.29,CCN1CCN(Cc2ccc(C#C[C@]3(CN4Cc5ccc(OC)cc5C4=O)NC(=O)NC3=O)cc2)CC1,239
0.41,COc1ccc(C#C[C@]2(CN3Cc4ccc(OC)cc4C3=O)NC(=O)NC2=O)cc1,1332
0.07,COc1ccc2c(c1)C(=O)N(C[C@@]1(C#Cc3ccc(-c4ncccc4O)cc3)NC(=O)NC1=O)C2,117
0.56,COc1ccc2c(c1)C(=O)N(C[C@@]1(C#Cc3ccc(C(N)=O)cc3)NC(=O)NC1=O)C2,165
0.92,COc1ccc2c(c1)C(=O)N(C[C@@]1(C#Cc3cnc4[nH]cnc4c3)NC(=O)NC1=O)C2,193
0.13,COc1ccc2c(c1)C(=O)N(C[C@@]1(C#Cc3ccccc3F)NC(=O)NC1=O)C2,617
0.53,COc1ccc2c(c1)C(=O)N(C[C@@]1(C#Cc3ccc4[nH]c(=O)[nH]c4c3)NC(=O)NC1=O)C2,240
0.85,COc1ccc2c(c1)C(=O)N(C[C@@]1(C#Cc3cccc(C(N)=O)c3)NC(=O)NC1=O)C2,
0.5,COc1ccc2c(c1)C(=O)N(C[C@@]1(C#Cc3ccc(C(C)=O)cc3)NC(=O)NC1=O)C2,352
